Runt-CBFb FRET – Runt domain-CBFb interaction inhibition; AID 1496; Cerulean-Runt/Venus-CBFb FRET ratio 530/480, 1 h; inhibition, % at 20 µM; 0.46% of 220,000 active; Q01196+Q13951;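 active means inhibition over about 50% at 20 µM in the single-dose screen, limit read from the data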;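 further: 0% = DMSO wells and 100% = excess unlabeled CBFb competitor control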
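Buffer or medium: Tris pH 7.5 buffer with BSA. Assay system: Cerulean-labeled Runt domain protein. Amount: each fluorescent fusion protein 100 nM. Read-out basis: loss of energy transfer signal. Incubation: 1 h compound exposure, room temperature. Probe or stimulus: Venus-CBFb binding partner, 100 nM. Detection: FRET, excitation 422 nm, emission at 530 and 480 nm.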
Runt-SMMHC FRET – blocks binding of human RUNX1 Runt domain to CBFb-SMMHC. AID 1434. Cerulean-Runt/Venus-CBFb-SMMHC FRET ratio 530/480, 1 h. inhibition, % at 20 µM. Q01196+Q13951. 0.74% of 220,000 active;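 active means mean inhibition across duplicate retests at 20 µM reaching about 50%, limit read from the data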;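 further: 0% = DMSO wells and 100% = wells with excess untagged CBFb-SMMHC; inhibitors lower the FRET ratio by blocking Runt binding to CBFb-SMMHC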
Wee1 degr inh – blocks degradation of human Wee1 kinase; P30291; HeLa Luc-Wee1K328M stability, luciferase luminescence; 100% = proteasome inhibitor MG132 effect; reporter increase, % at 5 µM; 1.2% of 220,000 active; AID 1321;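 active means activation above the mean of all tested compounds plus 3 SD, set per screening run, cut at about 8.8% in these data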;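 further: cells exposed to compound for 20 h before luminescence read; 0% = DMSO alone and 100% = MG132 at 30 µM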
PHOSPHO1 block – blocks human PHOSPHO1 phosphatase activity; Q8TCT1; recombinant PHOSPHO1, absorbance phosphatase assay; inhibition, % at 13.3 µM; 1.1% of 290,000 active; in the data active means inhibition above about 60%
Target sequence (Q8TCT1 whole entry, looked up): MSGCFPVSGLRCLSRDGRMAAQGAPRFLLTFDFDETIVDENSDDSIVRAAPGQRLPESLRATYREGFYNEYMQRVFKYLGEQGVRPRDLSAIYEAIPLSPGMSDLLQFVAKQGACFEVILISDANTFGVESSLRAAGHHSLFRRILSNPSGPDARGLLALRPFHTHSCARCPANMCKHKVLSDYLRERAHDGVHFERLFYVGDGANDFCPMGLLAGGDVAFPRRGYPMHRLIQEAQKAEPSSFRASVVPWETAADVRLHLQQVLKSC
Efa HMGR inh – E. faecalis class II HMG-CoA reductase inhibition; purified E. faecalis HMGR, NADPH absorbance 340 nm kinetic; 0.41% of 190,000 active; AID 1066; inhibition, % at 10 µM;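 active means inhibition above a set limit, the median over all tested compounds plus 3 SD, cut at about 9.5% in these data; inconclusive means no clear call, values can overlap the other calls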;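 further: enzyme runs in reverse so mevalonate oxidation gives rising NADPH absorbance; 0% = complete reaction with DMSO and 100% = background rate lacking mevalonate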
RanGTP-Imp inh – inhibitors of RanGTP-importin-beta interaction, primary screen, biochemical, FRET, CFP-Ran, YFP-importin-beta, homogeneous; cell-free CFP-Ran/YFP-importin-beta FRET ratio; inhibition, % (concentration not given with the values); 1.1% of 300,000 active; AID 2216;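 active means more than half of the replicate wells show a fall in the fluorescence ratio signal beyond about 16%, limit read from the data, passing the limit was not always enough; inconclusive means exactly half of the replicate wells pass the set limit; inactive means fewer than half of replicates pass the limit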;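 further: 0% = DMSO wells and 100% = Ran loaded with GDP instead of GTP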
An asterisk follows results filed as active; ? = inconclusive; / = not tested or not shown; + = active, no number. Rows were chosen to be rich in hits. Some 3.4% of all compounds tested hit in one or more screens of this group.

SMILES | Runt-CBFb FRET | Runt-SMMHC FRET | Wee1 degr inh | PHOSPHO1 block | Efa HMGR inh | RanGTP-Imp inh
COc1ccc(NS(=O)(=O)c2cccc(C(=O)NNC(=O)c3cccc(NC(C)=O)c3)c2)cc1 | / | / | / | / | / | 1.8
CCN1/C(=C2/SC(=S)N(NC(C)=O)C2=O)Sc2ccc(Cl)cc21 | / | / | / | 35.6 | / | 33.4*
CC(C)c1ccccc1NC(=S)NCC1(N(C)C)CCCCC1 | / | / | / | 41.8 | / | 1.6
CCOc1ccc(NC(=O)CN2CCN(CC(=O)Nc3cc(OC)cc(OC)c3)CC2)cc1 | -1.1 | -3.4 | 12.6* | 34.5 | 0.9 | /
Fc1ccc(-c2ncc3ccccn23)cc1 | 1.8 | 1.4 | 0.7 | 24.1 | -3.9 | 1.4
CS(=O)(=O)N1CCN(c2ccc(NC(=S)NC(=O)c3ccccc3[N+](=O)[O-])cc2)CC1 | 1.3 | -2.7 | -0.1 | -12.7 | -5.4 | -1.4
COc1ccc(N(CC(=O)NC2CC3CCC2C3)S(=O)(=O)c2ccccc2)cc1Cl (centres undefined) | / | / | / | 22.6 | / | 3.8
O=C(NCc1ccco1)c1c(F)c(F)c(F)c(C(=O)NCc2ccco2)c1F | -0.7 | -0.5 | 4.2 | 35.3 | 1.6 | 1.3
CC1CN(Cc2cc(=O)oc3cc(O)c(Cl)cc23)CC(C)O1 (centres undefined) | / | / | / | 10.6 | / | 60.9*
COc1ccc([N+](=O)[O-])cc1NC(=O)CCS(=O)(=O)c1ccc(Br)cc1 | / | / | / | 23.3 | / | -2.3
CSc1ccc(NC(=O)N2CCC(C(=O)c3ccc(F)cc3)CC2)cc1 | / | / | / | -5.9 | / | -1.9
Cc1ccc2cc(C#N)c(N3CCCN(C(=O)C4CCCO4)CC3)nc2c1C (centres undefined) | 6.3 | 64.3* | 1.5 | 24.9 | -4.9 | 50.1*
COc1ccc(-c2cc(-c3n[nH]c(=S)n3-c3cccc4ccccc34)[nH]n2)cc1 | 2.7 | 18.2 | 0.0 | -9.8 | -7.5 | 5.0
C=CCn1c(NC(=O)c2ccccc2Cl)c(C#N)c2nc3ccccc3nc21 | 25.6 | 85.5* | -2.0 | 18.3 | -3.0 | 123.5*
Cc1cccc(NC(=O)CCCSc2nc3ccccc3[nH]2)c1 | 1.3 | 5.9 | 10.2* | 1.5 | -1.9 | -2.4
Cc1cc(C)nc(N2CCCC(C(=O)Nc3nnc(C)s3)C2)n1 (centres undefined) | -0.9 | -0.2 | -0.1 | 3.7 | -4.2 | -10.2
Cc1csc2c(=O)sc(NC(=O)c3ccco3)nc12 | 34.3 | 59.0* | -0.5 | 3.4 | / | 1.4
CCN1CCN(c2cc(=O)n(C3CCCCC3)c(=O)[nH]2)CC1 | 0.7 | -0.2 | 0.9 | 15.2 | -4.5 | ?
Cc1ccccc1C(=O)N1CCN(c2ccc(NC(=O)c3ccc([N+](=O)[O-])o3)cc2)CC1 | / | / | / | 26.6 | / | 0.1
COc1ccc(-c2ccc(CCC(=O)O)n2NC(=O)c2cccs2)cc1 | 18.7 | 42.1 | 1.3 | -3.3 | 0.5 | 0.7
CC(C)(C)NC(=O)CN(CCN1CCOCC1)C(=O)CNS(=O)(=O)c1ccc(Cl)cc1 | / | / | / | 17.4 | / | -2.4
CC1(C)NC(=O)N(CCOc2ccc([N+](=O)[O-])cc2)C1=O | 2.1 | 0.1 | 9.6* | 20.0 | -4.9 | -2.9
Cc1noc(C)c1S(=O)(=O)N1CCC(C(=O)NCCN2CCC(C)CC2)CC1 | -0.5 | -0.6 | 0.4 | -11.4 | 11.1* | 2.1
O=C(N/N=C/c1cccc([N+](=O)[O-])c1)c1cccc(Br)c1 | -2.5 | 1.9 | 9.4* | -7.2 | -5.4 | -1.4
Cc1sc2nc(SCC(=O)N3CC(C)OC(C)C3)n(C)c(=O)c2c1C (centres undefined) | / | / | / | 38.1 | / | ?
SMILES | Runt-CBFb FRET | Runt-SMMHC FRET | Wee1 degr inh | PHOSPHO1 block | Efa HMGR inh | RanGTP-Imp inh
CC1=C(C(=O)Nc2ccccc2)C(c2ccncc2)C(C#N)=C(SCC(=O)Nc2ccccc2)N1 (centres undefined) | 1.4 | -2.3 | -1.2 | 70.8* | -0.7 | -3.0
C=CCn1c(COc2ccc(Cl)cc2)nnc1SCc1ccc(C#N)cc1 | -5.5 | -4.5 | -2.5 | 88.4* | -3.5 | -1.8
Cc1ccc(C(=O)Nc2nc(C)c(C)s2)o1 | 4.5 | 1.8 | 3.2 | 6.4 | -9.4 | 2.6
CC(=O)Nc1ccc(-c2sc(Nc3cccc4ccccc34)n[n+]2-c2ccccc2)cc1 | / | / | / | 15.1 | / | -3.1
COCCn1c(SCC(=O)Nc2ccc(OC)cc2OC)nc2ccccc2c1=O | / | / | / | 24.7 | / | 21.0*
O=C1Nc2ccccc2N(O)N1c1ccc(S(=O)(=O)N2CCCCCC2)cc1 | -0.2 | -0.8 | 9.7* | -9.7 | 6.5 | 1.0
Cc1ccc(-c2nc(CS(=O)(=O)CC(=O)N3CCN(C)CC3)c(C)o2)cc1 | / | / | / | 26.1 | / | 158.0*
CCCCOc1cccc(C(=O)Nc2ccc(NC(=O)c3ccco3)cc2)c1 | / | / | / | 2.2 | / | 1.9
COc1ccc2ccc(=O)oc2c1 | 1.2 | -0.5 | -2.3 | -11.1 | 14.6* | ?
Cc1csc(NC(=O)c2cccs2)n1 | 3.0 | -4.5 | 5.5 | 15.6 | 1.0 | 4.0
CN1CCc2c(sc(NC(=O)C3COc4ccccc4O3)c2C(N)=O)C1 (centres undefined) | / | / | / | -27.6 | / | 182.4*
O=C(NCC1COc2ccccc2O1)c1cn(Cc2ccc(F)cc2)nn1 (centres undefined) | -1.9 | 7.6 | -3.4 | 10.2 | -3.6 | 0.5
O=C(O)C1CCN(C(=O)COc2ccc3c(c2)oc(=O)c2ccccc23)CC1 | / | / | / | 23.4 | / | 0.3
CCC(=O)N1CCCc2cc(S(=O)(=O)N3CCN(c4ccccn4)CC3)ccc21 | 1.6 | 1.7 | 3.5 | 24.2 | -0.2 | -1.5
COCCCn1c(=N)c(C(N)=S)cc2c(=O)n3cccc(C)c3nc21 | / | / | / | / | / | +
Cc1ccc(NC(=O)CC2S/C(=N/N=C/c3c[nH]c4ccccc34)NC2=O)cc1 (centres undefined) | 2.2 | 6.8 | 9.7* | -5.2 | -3.8 | 3.2
CC1=CC(c2ccccc2)n2nc(NS(=O)(=O)c3ccc(C)cc3)nc2N1 (centres undefined) | 35.4 | 84.6* | -2.7 | 30.3 | 0.0 | /
CC1CCC/C(=N\NC(=S)NCc2ccccc2)C1 (centres undefined) | -0.4 | 4.0 | -0.7 | 85.0* | -2.9 | 0.3
COc1ccc(S(=O)(=O)NN=C2CCCC2)cc1 | 0.7 | 1.3 | 1.6 | 31.5 | 2.6 | 4.5
CCN(CC)Cc1nc2c(c(=O)[nH]1)C(CC)(CC)Cc1ccccc1-2 | / | / | / | 29.5 | / | 7.1
CCOC(=O)COc1cc(N)c(Cl)cc1Cl | 0.5 | -39.1 | 12.8* | 8.4 | -4.5 | -0.2
CCN1CCc2c(sc(NC(=S)NC(=O)c3ccccc3)c2C#N)C1 | 11.7 | -14.1 | -1.6 | -21.7 | -4.6 | 140.8*
CC1CC1C(=O)OCC(=O)NC(=O)NCc1ccco1 (centres undefined) | 2.2 | -0.8 | 2.6 | -18.0 | -3.4 | 2.2

Bioassay records from PubChem BioAssay.
